Test results: ChEMBL document CHEMBL3621114, “Design and Synthesis of Non-Peptide, Selective Orexin Receptor 2 Agonists” (J Med Chem, 2015)
Active and inactive are the calls of the source. No cut-off for these calls is given here.

What was measured:
Orexin receptor type 2 [1] = molecular target: T1, Orexin receptor type 2 (Homo sapiens, UniProt O43614); assay: Agonist activity at human OX2R expressed in CHOK1 cells by calcium mobilization assay
T1 sequence (O43614 whole entry): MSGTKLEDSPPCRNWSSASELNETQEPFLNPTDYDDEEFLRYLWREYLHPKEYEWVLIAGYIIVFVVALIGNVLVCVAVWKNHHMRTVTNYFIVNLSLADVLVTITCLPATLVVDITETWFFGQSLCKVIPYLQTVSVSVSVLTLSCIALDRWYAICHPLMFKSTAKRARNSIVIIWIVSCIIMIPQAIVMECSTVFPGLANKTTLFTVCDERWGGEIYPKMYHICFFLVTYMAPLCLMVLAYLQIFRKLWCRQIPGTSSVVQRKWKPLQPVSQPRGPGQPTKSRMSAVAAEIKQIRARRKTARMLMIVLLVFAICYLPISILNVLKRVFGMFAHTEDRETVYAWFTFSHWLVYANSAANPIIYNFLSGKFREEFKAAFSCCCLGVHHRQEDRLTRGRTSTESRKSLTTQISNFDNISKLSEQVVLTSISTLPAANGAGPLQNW

[2] = molecular target: T2, Orexin receptor type 2 (Homo sapiens) (UniProt O43614); assay: Agonist activity at human OX2R expressed in CHOK1 cells at 10 uM by calcium mobilization assay relative to orexin-A; details: CHO-K1
T2 sequence (whole entry): T1 sequence (O43614 whole entry)

[3] = molecular target: T3, Orexin/Hypocretin receptor type 1 (Homo sapiens) (UniProt O43613); assay: Agonist activity at human OX1R expressed in CHOK1 cells by calcium mobilization assay relative to orexin-A; type: functional, cell-based; details: CHO-K1
T3 sequence (whole entry): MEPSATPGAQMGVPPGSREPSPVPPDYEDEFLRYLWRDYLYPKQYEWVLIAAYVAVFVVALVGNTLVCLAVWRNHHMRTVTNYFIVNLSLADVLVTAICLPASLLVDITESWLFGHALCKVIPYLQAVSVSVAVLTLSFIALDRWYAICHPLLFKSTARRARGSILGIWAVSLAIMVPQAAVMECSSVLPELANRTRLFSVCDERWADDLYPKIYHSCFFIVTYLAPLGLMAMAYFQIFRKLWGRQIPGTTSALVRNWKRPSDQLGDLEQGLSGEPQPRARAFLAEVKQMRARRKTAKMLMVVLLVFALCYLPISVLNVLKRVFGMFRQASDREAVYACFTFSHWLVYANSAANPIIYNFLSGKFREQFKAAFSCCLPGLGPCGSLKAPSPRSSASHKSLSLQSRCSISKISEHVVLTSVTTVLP

Orexin receptor type 2 [4] = molecular target: T1, Orexin receptor type 2; assay: biochemical
Mus musculus [5] = assay: Induction of wakefullness in C57BL/6J mouse assessed as increase in wake time by measuring EEG/EMG signals at 260 nmol, icv dosed on every other day during light phase; type: functional
How it was run: (§1)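 Intracerebroventricular injection during the light phase, given at 6 h into the light phase (ZT6). Saline was the vehicle control. Sleep/wake states were scored from EEG/EMG recordings, and the read-out was cumulative time awake within 2 h after dosing. Wild-type C57BL/6J mice and OX1R/OX2R double-knockout mice were used.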

[6] = molecular target: T4, Orexin/Hypocretin receptor type 1 (Homo sapiens, UniProt O43613); assay: Agonist activity at human OX1R expressed in CHOK1 cells by calcium mobilization assay; type: functional, cell-based, CHO-K1
T4 sequence (O43613 whole entry): T3 sequence (whole entry)

Orexin receptor type 2 [7] = molecular target: T1, Orexin receptor type 2; assay: Agonist activity at human OX2R expressed in CHOK1 cells by NFAT-response luciferase reporter gene assay; type: cell-based; details: cho-k1
[8] = molecular target: T2, Orexin receptor type 2 (Homo sapiens); assay: Agonist activity at human OX2R expressed in CHOK1 cells at 10 uM by NFAT-response luciferase reporter gene assay relative to orexin-A; type: cell-based; details: CHO-K1
[9] = molecular target: T2, Orexin receptor type 2 (Homo sapiens); assay: Agonist activity at human OX2R expressed in CHOK1 cells at 10 uM by calcium mobilization assay relative to orexin-A; type: functional, cell-based; details: CHO-K1
CHO-K1 = assay: Selectivity index, ratio of EC50 for human OX1R expressed in CHOK1 cells to EC50 for human OX2R expressed in CHOK1 cells; type: cell-based
[10] = molecular target: T2, Orexin receptor type 2 (Homo sapiens); assay: Agonist activity at human OX2R expressed in CHOK1 cells at 1 uM by calcium mobilization assay relative to orexin-A; type: functional, cell-based; details: CHO-K1
Mus musculus [11] = assay: Induction of wakefullness in OX1R/OX2R double knock out C57BL/6J mouse assessed as increase in wake time by measuring EEG/EMG signals at 260 nmol, icv dosed on every other day during light phase; type: functional, organism-based
How it was run: as §1

Mus musculus [12] = assay: Induction of wakefullness in C57BL/6J mouse assessed as EEG/EMG signals at 32 to 260 nmol, icv dosed on every other day during light phase; type: functional, organism-based
How it was run: as §1

[13] = Stability in pH 8.0 buffer; type: physicochemical
[14] = molecular target: T2, Orexin receptor type 2 (Homo sapiens); assay: Agonist activity at human OX2R expressed in CHOK1 cells at 5 uM by NFAT-response luciferase reporter gene assay relative to orexin-A; type: cell-based; details: CHO-K1
[15] = molecular target: T2, Orexin receptor type 2 (Homo sapiens); assay: Agonist activity at human OX2R expressed in CHOK1 cells at 5 uM by calcium mobilization assay relative to orexin-A; type: functional, cell-based; details: CHO-K1

Question: Which results are given for `COc1ccccc1C(=O)NCCNc1cccc(NS(=O)(=O)c2cc(-c3cccc(C(=O)N4CCC4)c3)ccc2OC)c1`?
Answer: EC50 (Orexin receptor type 2 [1]): 235 nM; Emax [2]: 85%

Question: Which Emax [3] does the source give for `COc1ccc(-c2cccc(C(=O)N(C)C)c2)cc1S(=O)(=O)Nc1cccc(NCCNC(=O)c2cccc(C)c2)c1` here?
Answer: The Emax was 100%.

Question: And the Ki (Orexin receptor type 2 [4])?
Answer: Its Ki is 770 nM.

Question: For `COc1ccccc1C(=O)NCCNc1cccc(NS(=O)(=O)c2cc(-c3cccnc3)ccc2OC)c1`, which Emax [2] is on record?
Answer: The Emax was 88%.

Question: For `COc1ccc(-c2cccc(C(=O)N(C)C)c2)cc1S(=O)(=O)Nc1cccc(NCCNC(=O)c2ccccc2N(C)C)c1.Cl`, which Time (Mus musculus [5]) is on record?
Answer: Its Time is 53 min.

Question: Which EC50 ([6]; cho-k1) does the source give for `COc1ccc(-c2cccc(C(=O)N(C)C)c2)cc1C(=O)Nc1cccc(NCCNC(=O)c2cccc(C)c2)c1` here?
Answer: Its EC50 is “Not Active”.

Question: And the EC50 (Orexin receptor type 2 [7])?
Answer: Its EC50 is “Not Active”.

Question: For `COc1ccccc1C(=O)NCCNc1cccc(NS(=O)(=O)c2cc(-c3cccc(F)c3)ccc2OC)c1`, which EC50 (Orexin receptor type 2 [1]) is on record?
Answer: The EC50 was over 10000 nM.

Question: What about the Emax [2] of the same compound?
Answer: Its Emax is 47%.

Question: Which EC50 (Orexin receptor type 2 [1]) does the source give for `COc1ccc(-c2cccc(C(=O)N(C)C)c2)cc1S(=O)(=O)Nc1cccc(NCCNC(=O)c2ccccc2N(C)C)c1` [listing 1 of 2 here] here?
Answer: The EC50 was 28 nM.

Question: What about the EC50 ([6]; read-out: EC50) of the same compound?
Answer: The EC50 was 2750 nM.

Question: With `COc1ccccc1C(=O)NCCNc1ccc(NS(=O)(=O)c2cc(C(C)C)c(C)cc2OC)cc1` as the compound, how does the Efficacy [8] read?
Answer: Its Efficacy is 18%.

Question: And the Efficacy [9]?
Answer: Its Efficacy is 12%.

Question: Which EC50 (Orexin receptor type 2 [1]) does the source give for `COc1ccc(-c2cccc(C(=O)N(C)C)c2)cc1S(=O)(=O)Nc1cccc(NCCNC(=O)c2ccccc2)c1` here?
Answer: The EC50 was over 10000 nM.

Question: For `COc1cccc(C(=O)NCCNc2cccc(NS(=O)(=O)c3cc(-c4cccc(C(=O)N(C)C)c4)ccc3OC)c2)c1`, which Emax [3] is on record?
Answer: Its Emax is 49%.

Question: And the Ratio EC50 (CHO-K1)?
Answer: The Ratio EC50 was 280.

Question: And the EC50 ([6]; read-out: EC50)?
Answer: Its EC50 is 9250 nM.

Question: With `COc1ccc(-c2cccc(C(=O)N(C)C)c2)cc1S(=O)(=O)Nc1cccc(NCCNC(=O)c2cccc(Cl)c2)c1` as the compound, how does the Emax [3] read?
Answer: The Emax was 73%.

Question: What about the EC50 (Orexin receptor type 2 [1]) of the same compound?
Answer: The EC50 was 94 nM.

Question: And the Ratio EC50 (CHO-K1)?
Answer: Its Ratio EC50 is 60.

Question: What about the EC50 ([6]; read-out: EC50) of the same compound?
Answer: Its EC50 is 5720 nM.

Question: Which EC50 (Orexin receptor type 2 [1]) does the source give for `COC(=O)c1cccc(-c2ccc(OC)c(S(=O)(=O)Nc3cccc(NCCNC(=O)c4ccccc4OC)c3)c2)c1` here?
Answer: The EC50 was over 10000 nM.

Question: And the Emax [2]?
Answer: The Emax was 49%.

Question: For `COc1ccc(-c2cccc(C(=O)N(C)C)c2)cc1S(=O)(=O)Nc1cccc(NCCNC(=O)c2ccccc2Cl)c1`, which Emax [3] is on record?
Answer: Its Emax is 50%.

Question: What about the Ratio EC50 (CHO-K1) of the same compound?
Answer: The Ratio EC50 was 198.

Question: And the EC50 ([6]; read-out: EC50)?
Answer: The EC50 was 6130 nM.

Question: With `CNC(=O)c1cccc(-c2ccc(OC)c(S(=O)(=O)Nc3cccc(NCCNC(=O)c4ccccc4OC)c3)c2)c1` as the compound, how does the Emax [10] read?
Answer: Its Emax is 98%.

Question: With `COc1ccccc1C(=O)NCCNc1cccc(NS(=O)(=O)c2cc(-c3ccccc3)ccc2OC)c1` as the compound, how does the EC50 (Orexin receptor type 2 [1]) read?
Answer: Its EC50 is over 10000 nM.

Question: And the Emax [2]?
Answer: The Emax was 48%.

Question: Which Emax [3] does the source give for `COc1ccccc1C(=O)NCCNc1cccc(NS(=O)(=O)c2cc(-c3cccc(C(=O)N(C)C)c3)ccc2OC)c1` here?
Answer: Its Emax is 46%.

Question: What about the Ratio EC50 (CHO-K1) of the same compound?
Answer: The Ratio EC50 was 105.

Question: And the EC50 ([6]; read-out: EC50)?
Answer: The EC50 was 5230 nM.

Question: What about the Emax [10] of the same compound?
Answer: Its Emax is 74%.

Question: Which Emax [3] does the source give for `COc1ccc(-c2cccc(C(=O)N(C)C)c2)cc1S(=O)(=O)Nc1cccc(NCCNC(=O)c2ccccc2N(C)C)c1` [listing 2 of 2 here] here?
Answer: The Emax was 55%.

Question: And the Activity (Mus musculus [11])?
Answer: The Activity was “inactive”.

Question: And the Activity (Mus musculus [12])?
Answer: The Activity was “Dose-dependent effect”.

Question: For `COc1ccccc1C(=O)NCCNc1cccc(NS(=O)(=O)c2cc(C(C)C)c(C)cc2OC)c1`, which Efficacy [8] is on record?
Answer: Its Efficacy is 33%.

Question: What about the Efficacy [9] of the same compound?
Answer: The Efficacy was 22%.

Question: Which EC50 (Orexin receptor type 2 [1]) does the source give for `COc1ccccc1C(=O)NCCNc1cccc(NS(=O)(=O)c2cc(-c3cccc(N)c3)ccc2OC)c1` here?
Answer: Its EC50 is over 1000 nM.

Question: What about the Emax [2] of the same compound?
Answer: Its Emax is 73%.

Question: With `COc1ccccc1C(=O)NCCNc1cc(C)ccc1NS(=O)(=O)c1cc(C(C)C)c(C)cc1OC` as the compound, how does the Efficacy [8] read?
Answer: Its Efficacy is 9%.

Question: And the Efficacy [9]?
Answer: The Efficacy was “inactive”.

Question: What does the source list for `COc1cccc(-c2ccc(OC)c(S(=O)(=O)Nc3cccc(NCCNC(=O)c4ccccc4OC)c3)c2)c1`?
Answer: EC50 (Orexin receptor type 2 [1]): 800 nM; Emax [10]: 54%

Question: With `Cc1ccc(S(=O)(=O)n2nc(OC(=O)c3c(-c4ccccc4Cl)noc3C)cc2N)cc1` as the compound, how does the Stability [13] read?
Answer: Its Stability is “Unstable”.

Question: And the Efficacy [14]?
Answer: Its Efficacy is 36%.

Question: What about the Efficacy [15] of the same compound?
Answer: The Efficacy was “inactive”.

Question: For `COc1ccccc1C(=O)N1CCC(CNS(=O)(=O)c2cc(C(C)C)c(C)cc2OC)CC1`, which Efficacy [8] is on record?
Answer: Its Efficacy is 16%.

Question: What about the Efficacy [9] of the same compound?
Answer: The Efficacy was “inactive”.

Question: With `COc1ccccc1C(=O)N[C@H]1CC[C@H](CNS(=O)(=O)c2cc(C(C)C)c(C)cc2OC)CC1` as the compound, how does the Efficacy [8] read?
Answer: Its Efficacy is 24%.

Question: And the Efficacy [9]?
Answer: The Efficacy was “inactive”.
